Measured values of several laboratories.
Lines come from different studies, so protocols differ.
Target: Transient receptor potential cation channel subfamily M member 6 (TRPM6, Homo sapiens, UniProt Q9BX84)

CN(C)c1nccc(-c2cnc3ncccn23)n1
remaining binding (binding; 1 µM): 75%

Cc1nc(C2CCN(C(=O)c3ccc(OC(F)(F)F)cc3N)CC2)c2ncc(N3CCN(C)CC3)cc2n1
remaining binding (cell-free assay; competition with immobilised ligand; 1 µM): 100%

Nc1ncc2c(n1)-c1c([nH]c3ccc(C#CC4CC4)cc13)CCCC2
remaining binding (binding; competition with immobilised ligand; 1 µM): 75%

C[C@@H](c1ccc(-n2cnc3c(N)ncnc32)cc1)N1CCc2nn(C)c(Cc3ccccc3)c2C1=O
remaining binding (binding; competition with immobilised ligand; 0.1 µM): 76%

N[C@H]1CCN(c2nccc(-c3cnn4ncccc34)n2)C1
remaining binding (binding; 1 µM): 91%

COc1ccc2c(c1)O[C@@H](c1ccc(OC)c(OC)c1)C[C@H]2NC(=O)C1(c2ccc3c(c2)OC(F)(F)O3)CC1
remaining binding (cell-free assay; competition with immobilised ligand; 1 µM): 82%

CN(C)c1nccc(-c2cnn3ncccc23)n1
remaining binding (binding; 1 µM): 100%

CNC(=O)[C@@H]1CC[C@@H](n2c(-c3ccc4cnccc4c3)nc3ccc(C(=O)NCc4cccc(C(N)=O)c4)cc32)C1
remaining binding (binding; competition with immobilised ligand; 1 µM): 83%

O=C(NS(=O)(=O)c1ccc(NCC2CCOCC2)c([N+](=O)[O-])c1)c1ccc(N2CCN(Cc3ccc(C(F)(F)F)cc3-c3ccc(Cl)cc3)CC2)cc1Oc1cnc2[nH]ccc2c1
remaining binding (cell-free assay; competition with immobilised ligand; 1 µM): 89%

COc1ccnn2ncc(-c3ccnc(N(C)C)n3)c12
remaining binding (binding; 1 µM): 82%

O=C(c1ccc(Nc2ncc(Cl)c(-c3cc4ccccc4s3)n2)cc1)N1CCC(N2CCCC2)CC1
remaining binding (binding; competition with immobilised ligand; 1 µM): 100%

CN(C)C(=O)Cn1cc(-c2nc([C@@](C)(c3ccc(-c4cnc(N)nc4)cc3)C3CC3)no2)cn1
remaining binding (cell-free assay; competition with immobilised ligand; 1 µM): 78%

C[C@@H]1CCN(c2nccc(-c3cnn4ncccc34)n2)C1
remaining binding (binding; 1 µM): 91%

O=C(c1ccc(Nc2nccc(-c3cc4ccccc4s3)n2)cc1)N1CCC(N2CCCC2)CC1
remaining binding (binding; competition with immobilised ligand; 1 µM): 100%

CN(c1nccc(-c2cnn3ncccc23)n1)C1CC1
remaining binding (binding; 1 µM): 100%

C[C@H](c1ccc(F)cc1)N(Cc1cccc(C(=O)O)c1)C(=O)c1cnc2ccccc2c1
remaining binding (cell-free assay; competition with immobilised ligand; 1 µM): 100%

O=C(NCCCN1CCOCC1)c1ccc(Nc2ncc(Cl)c(-c3ccc(Cl)s3)n2)cc1
remaining binding (binding; competition with immobilised ligand; 1 µM): 100%

O=C(Nc1c[nH]nc1C(=O)NC1CCNCC1)c1cc(F)cc(F)c1
remaining binding (binding; competition with immobilised ligand; 1 µM): 88%

COc1cnc(Nc2cccc(S(N)(=O)=O)c2)nc1N1CCN(c2ccccc2)C(=O)C1
remaining binding (binding; competition with immobilised ligand; 1 µM): 93%

O=C(O)[C@H]1[C@H](Cn2nnc3ccccc3c2=O)CC[C@@H]1C(=O)c1ccc(OCCC2CCOCC2)cc1
remaining binding (cell-free assay; competition with immobilised ligand; 1 µM): 100%
